Measured values collected from several papers.
Converted amounts (≈) assume the structure as drawn.

SMILES | test | system | setting | quantity | result
CC(=O)Oc1ccccc1C(=O)O | – | aqueous buffer | 72 h, pH 6.8, 37 °C | thermodynamic solubility | 158000 µg/mL
CC(=O)N[C@@H](CCCNC(=N)N)C(=O)N[C@H]1CSSC[C@@H](C(=O)N[C@H](C(N)=O)[C@@H](C)O)NC(=O)[C@H](CCCNC(=N)N)NC(=O)[C@H](Cc2c[nH]cn2)NC(=O)[C@H](C)NC(=O)CNC(=O)[C@H](Cc2c[nH]c3ccccc23)NC(=O)[C@H](CC(=O)O)NC(=O)[C@H](CCC(N)=O)NC(=O)[C@H](Cc2c[nH]c3ccccc23)NC(=O)[C@H](C(C)C)NC1=O | absorbance | water | – | thermodynamic solubility | > 1000 µM
Brc1cccc2c(NCc3ccccc3)nc(NCc3ccccc3)nc12 | – | aqueous buffer | pH 5 | solubility | 0.42 µg/mL (≈ 1 µM)
CC[C@H](C)[C@H](NC(=O)[C@H](Cc1ccccc1)NC(=O)[C@H](Cc1ccc(O)cc1)NC(=O)[C@@H](CCCCN)NC(=O)[C@@H](N)Cc1ccc(O)cc1)C(=O)N1CCC[C@H]1C(=O)N[C@@H](CC(C)C)C(=O)NCC(=O)N[C@H](CCCCN)C(=O)NCC(=O)N[C@@H](CCC(=O)O)C(=O)N[C@H](C(=O)N[C@@H](CC(N)=O)C(=O)N[C@@H](CC(C)C)[C@@H](O)CC(=O)N[C@H](C(=O)N[C@@H](C)C(=O)N[C@@H](CCC(=O)O)C(=O)N1CCC[C@@H]1C(=O)N[C@@H](CCCCNC(=O)CCC(=O)O[C@H]1CC[C@@]2(C)C(=CC[C@H]3[C@@H]4CC[C@H]([C@H](C)CCCC(C)C)[C@@]4(C)CC[C@@H]32)C1)C(N)=O)C(C)C)C(C)C | – | aqueous buffer | pH 6.5 | thermodynamic solubility | < 1 µg/mL
COc1ccc(C2CC(=O)c3c(O)cc(O)cc3O2)cc1O (centres unmarked) | shake flask | aqueous buffer | 24 h, pH 5, 25 °C | thermodynamic solubility | 9.33 µg/mL
CC(=O)Nc1cc(Nc2cc(NC3CC3)n3ncc(C#N)c3n2)ccc1N(C)[C@H]1CCOC1 | shake flask | PBS | 24 h, pH 7.4, 22 °C | kinetic solubility | 21 µg/mL (≈ 47 µM)
Brc1cccc(Nc2nc(NCc3ccccc3)c3ccccc3n2)c1 | – | aqueous buffer | pH 7.4 | solubility | < 0.01 µg/mL
CC[C@H](C)[C@H](NC(=O)[C@H](Cc1ccccc1)NC(=O)[C@@H](CCCCN)NC(=O)[C@@H]1CCCN1C(=O)[C@@H](N)Cc1ccc(O)cc1)C(=O)N1CCC[C@H]1C(=O)N[C@@H](CC(C)C)C(=O)NCC(=O)N[C@H](CCCCN)C(=O)NCC(=O)N[C@@H](CCC(=O)O)C(=O)N[C@H](C(=O)N[C@@H](CC(N)=O)C(=O)N[C@@H](CC(C)C)[C@@H](O)CC(=O)N[C@H](C(=O)N[C@@H](C)C(=O)N[C@@H](CCC(=O)O)C(=O)N1CCC[C@@H]1C(=O)N[C@@H](CCCCNC(=O)CCC(=O)O[C@H]1CC[C@@]2(C)C(=CC[C@H]3[C@@H]4CC[C@H]([C@H](C)CCCC(C)C)[C@@]4(C)CC[C@@H]32)C1)C(N)=O)C(C)C)C(C)C | – | aqueous buffer | pH 6.5 | thermodynamic solubility | > 3000 µg/mL
CCCn1nc(C(=O)N2CCCCC2)c2c1CCC(N(C)Cc1ccc(F)cc1)C2 (centres unmarked) | – | PBS | 16 h, pH 7.4 | thermodynamic solubility | 2400 µM
CC[C@H](C)[C@H](NC(=O)[C@H](Cc1ccccc1)NC(=O)[C@H](Cc1ccc(O)cc1)NC(=O)[C@@H]1CCCN1C(=O)[C@H](N)CCCCN)C(=O)N1CCC[C@H]1C(=O)N[C@@H](CC(C)C)C(=O)NCC(=O)N[C@H](CCCCN)C(=O)NCC(=O)N[C@@H](CCC(=O)O)C(=O)N[C@H](C(=O)N[C@@H](CC(N)=O)C(=O)N[C@@H](CC(C)C)[C@@H](O)CC(=O)N[C@H](C(=O)N[C@@H](C)C(=O)N[C@@H](CCC(=O)O)C(=O)N1CCC[C@@H]1C(=O)N[C@@H](CCCCNC(=O)CCC(=O)O[C@H]1CC[C@@]2(C)C(=CC[C@H]3[C@@H]4CC[C@H]([C@H](C)CCCC(C)C)[C@@]4(C)CC[C@@H]32)C1)C(N)=O)C(C)C)C(C)C | – | aqueous buffer | pH 6.5 | thermodynamic solubility | 951 µg/mL
COc1cccc2c(NCc3ccccc3)nc(-n3c(=O)oc4ccccc43)nc12 | – | aqueous buffer | pH 6.2 | solubility | < 0.01 µg/mL
CC(=O)N[C@@H](CCCNC(=N)N)C(=O)N[C@H]1CSSC[C@@H](C(=O)N[C@H](C(N)=O)[C@@H](C)O)NC(=O)[C@H](CCCNC(=N)N)NC(=O)[C@H](Cc2c[nH]cn2)NC(=O)[C@H](C)NC(=O)CNC(=O)[C@H](Cc2c[nH]c3ccccc23)NC(=O)[C@H](CC(=O)O)NC(=O)[C@H](CCC(N)=O)NC(=O)[C@H](Cc2cn(C)c3ccccc23)NC(=O)[C@H](C(C)C)NC1=O | absorbance | water | – | thermodynamic solubility | > 1000 µM
CC[C@H](C)[C@H](NC(=O)[C@@H](CCCCN)NC(=O)[C@H](Cc1ccc(O)cc1)NC(=O)[C@@H]1CCCN1C(=O)[C@@H](N)Cc1ccc(O)cc1)C(=O)N1CCC[C@H]1C(=O)N[C@@H](CC(C)C)C(=O)NCC(=O)N[C@H](CCCCN)C(=O)NCC(=O)N[C@@H](CCC(=O)O)C(=O)N[C@H](C(=O)N[C@@H](CC(N)=O)C(=O)N[C@@H](CC(C)C)[C@@H](O)CC(=O)N[C@H](C(=O)N[C@@H](C)C(=O)N[C@@H](CCC(=O)O)C(=O)N1CCC[C@@H]1C(=O)N[C@@H](CCCCNC(=O)CCC(=O)O[C@H]1CC[C@@]2(C)C(=CC[C@H]3[C@@H]4CC[C@H]([C@H](C)CCCC(C)C)[C@@]4(C)CC[C@@H]32)C1)C(N)=O)C(C)C)C(C)C | – | aqueous buffer | pH 6.5 | thermodynamic solubility | > 2440 µg/mL
Brc1ccccc1CNc1nc(NCc2ccccc2)c2ccccc2n1 | – | aqueous buffer | pH 6.2 | solubility | 0.24 µg/mL (≈ 0.572 µM)
